Laboratory results: ChEMBL document CHEMBL1143785, “N/C-4 substituted azetidin-2-ones: synthesis and preliminary evaluation as new class of antimicrobial agents” (2007)
Converted amounts (≈) assume the structure as drawn. The source made the active and inactive calls. The rule behind the calls is not given here.

How the values were obtained:
[1] = tested on: Bacillus anthracis; assay: Antimicrobial activity against Bacillus anthracis at 400 ug/ml after 48 hrs by disc-diffusion assay; type: functional; settings: for zone of inhibition at 400 µg/mL: read-out: IZ
[2] = tested on: Aspergillus niger; assay: Antimicrobial activity against Aspergillus niger after 72 hrs by broth dilution assay; type: functional
Outline: (§1)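 Tube broth dilution in Sabouraud's Dextrose medium. Compound was dissolved in DMF and tested over 15.62 to 8000 µg/mL. Tubes were inoculated with fungal culture suspension and incubated at 25 °C for 72 h alongside a control. MIC was taken as the lowest concentration giving no turbidity.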

[3] = tested on: Staphylococcus aureus; assay: Antimicrobial activity against Staphylococcus aureus at 400 ug/ml after 48 hrs by disc-diffusion assay; type: functional; settings: for zone of inhibition at 400 µg/mL: read-out: IZ
Outline: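 Bacteria were grown 2.5 h in nutrient broth and spread evenly over dried agar plates. Sterile 6 mm paper discs were impregnated with 400 µg/mL compound and placed on the inoculated surface. A DMF solvent-only disc served as negative control and chloramphenicol as reference. Plates were incubated at 37 °C and inhibition zone diameter (mm) was read at 48 h.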

[4] = tested on: Candida albicans; assay: Antimicrobial activity against Candida albicans after 72 hrs by broth dilution assay; type: functional; outline: as §1
[5] = tested on: Salmonella typhi; assay: Antimicrobial activity against Salmonella typhi at 400 ug/ml after 48 hrs by disc-diffusion assay; type: functional, Salmonella enterica subsp. enterica serovar Typhi; settings: for zone of inhibition at 400 µg/mL: Salmonella enterica, read-out: IZ; for inhibition zone (IZ): Salmonella enterica subsp. enterica serovar Typhi
Outline: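 Disc diffusion. A few colonies were grown in nutrient broth for 2.5 h, then spread evenly on dried agar plates. Sterile 6 mm paper discs impregnated with compound were placed on the surface. Plates were incubated at 37 °C and the inhibition zone diameter in mm was read at 48 h. A DMF-only disc served as the negative control and chloramphenicol as the standard.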

[6] = tested on: Aspergillus fumigatus; assay: Antimicrobial activity against Aspergillus fumigatus after 72 hrs by broth dilution assay; type: functional; outline: as §1

Q: What does the source list for `COc1cc([C@@H]2[C@H](Cl)C(=O)N2NC(=O)CC(=O)Nc2ccc(Cl)cc2)ccc1OC(C)=O`?
A: zone of inhibition at 400 µg/mL [1]: 34 mm; MIC [2]: 1000 mg/L (≈ 2.08 mM); zone of inhibition at 400 µg/mL [3]: 30 mm; MIC [4]: 31.2 mg/L (≈ 0.0651 mM); zone of inhibition at 400 µg/mL [5]: 29 mm

Q: What does the source list for `COc1cc([C@@H]2[C@H](Cl)C(=O)N2NC(=O)CC(=O)Nc2ccccc2)ccc1OC(C)=O`?
A: inhibition zone (IZ) [1]: inactive; MIC [2]: 4000 mg/L (≈ 8.97 mM); zone of inhibition at 400 µg/mL [3]: 10 mm; MIC [4]: 1000 mg/L (≈ 2.24 mM); inhibition zone (IZ) [5]: inactive

Q: How did the zone of inhibition at 400 µg/mL [1] turn out when `O=C1[C@@H](Cl)[C@@H](c2cc(/N=N/c3ccc([N+](=O)[O-])cc3)ccc2O)N1c1ccc(Cl)cc1` was run?
A: Its zone of inhibition at 400 µg/mL is 21 mm.

Q: And the MIC [2]?
A: Its MIC is 2000 mg/L (≈ 4.37 mM).

Q: And the MIC [6]?
A: The MIC was “inactive”.

Q: What about the zone of inhibition at 400 µg/mL [3] of the same molecule?
A: Its zone of inhibition at 400 µg/mL is 17 mm.

Q: And the MIC [4]?
A: The MIC was 250 mg/L (≈ 0.547 mM).

Q: What about the zone of inhibition at 400 µg/mL [5] of the same molecule?
A: Its zone of inhibition at 400 µg/mL is 10 mm.

Q: Which results are given for `O=C1[C@@H](Cl)[C@@H](c2cc(/N=N/c3cccc([N+](=O)[O-])c3)ccc2O)N1c1ccc(Cl)cc1`?
A: zone of inhibition at 400 µg/mL [1]: 32 mm; MIC [2]: 1000 mg/L (≈ 2.19 mM); zone of inhibition at 400 µg/mL [3]: 30 mm; MIC [4]: 125 mg/L (≈ 0.273 mM); zone of inhibition at 400 µg/mL [5]: 27 mm

Q: What does the source list for `OC(Cn1cncn1)(Cn1cncn1)c1ccc(F)cc1F` [FLUCONAZOLE]?
A: inhibition zone (IZ) [1]: inactive; MIC [2]: 2000 mg/L (≈ 6.53 mM); inhibition zone (IZ) [3]: inactive; MIC [4]: 250 mg/L (≈ 0.816 mM); inhibition zone (IZ) [5]: inactive

Q: Which results are given for `O=C(N[C@H](CO)[C@H](O)c1ccc([N+](=O)[O-])cc1)C(Cl)Cl` [CHLORAMPHENICOL]?
A: zone of inhibition at 400 µg/mL [1]: 34 mm; MIC [2]: inactive; MIC [6]: inactive; zone of inhibition at 400 µg/mL [3]: 32 mm; MIC [4]: inactive; zone of inhibition at 400 µg/mL [5]: 36 mm

Q: Which zone of inhibition at 400 µg/mL [1] does the source give for `O=C1[C@@H](Cl)[C@@H](c2cc(/N=N/c3ccc([N+](=O)[O-])cc3)ccc2O)N1c1ccc(Br)cc1` here?
A: The zone of inhibition at 400 µg/mL was 8 mm.

Q: And the MIC [2]?
A: Its MIC is 4000 mg/L (≈ 7.97 mM).

Q: And the MIC [6]?
A: The MIC was “inactive”.

Q: What about the “inhibition zone (IZ)” value [3] of the same molecule?
A: Its value is “inactive”.

Q: What about the MIC [4] of the same molecule?
A: Its MIC is 4000 mg/L (≈ 7.97 mM).

Q: What about the “inhibition zone (IZ)” value [5] of the same molecule?
A: The value was “inactive”.

Q: How did the zone of inhibition at 400 µg/mL [1] turn out when `COc1cc([C@@H]2[C@H](Cl)C(=O)N2NC(=O)CC(=O)Nc2ccccc2[N+](=O)[O-])ccc1OC(C)=O` was run?
A: The zone of inhibition at 400 µg/mL was 17 mm.

Q: What about the MIC [2] of the same molecule?
A: Its MIC is 4000 mg/L (≈ 8.15 mM).

Q: What about the zone of inhibition at 400 µg/mL [3] of the same molecule?
A: Its zone of inhibition at 400 µg/mL is 11 mm.

Q: What about the MIC [4] of the same molecule?
A: The MIC was 2000 mg/L (≈ 4.07 mM).

Q: And the “inhibition zone (IZ)” value [5]?
A: Its value is “inactive”.

Q: How did the zone of inhibition at 400 µg/mL [1] turn out when `COc1cc([C@@H]2[C@H](Cl)C(=O)N2NC(=O)CC(=O)Nc2cccc(Cl)c2)ccc1OC(C)=O` was run?
A: Its zone of inhibition at 400 µg/mL is 22 mm.

Q: What about the MIC [2] of the same molecule?
A: The MIC was 2000 mg/L (≈ 4.16 mM).

Q: What about the zone of inhibition at 400 µg/mL [3] of the same molecule?
A: The zone of inhibition at 400 µg/mL was 26 mm.

Q: And the MIC [4]?
A: The MIC was 125 mg/L (≈ 0.26 mM).

Q: What about the zone of inhibition at 400 µg/mL [5] of the same molecule?
A: Its zone of inhibition at 400 µg/mL is 17 mm.

Q: Which results are given for `O=C1[C@@H](Cl)[C@@H](c2cc(/N=N/c3ccc([N+](=O)[O-])cc3)ccc2O)N1c1ccc(F)cc1`?
A: zone of inhibition at 400 µg/mL [1]: 12 mm; MIC [2]: 4000 mg/L (≈ 9.07 mM); inhibition zone (IZ) [3]: inactive; MIC [4]: 2000 mg/L (≈ 4.54 mM); inhibition zone (IZ) [5]: inactive

Q: Which results are given for `COc1cc([C@@H]2[C@H](Cl)C(=O)N2NC(=O)CC(=O)Nc2ccc([N+](=O)[O-])cc2)ccc1OC(C)=O`?
A: zone of inhibition at 400 µg/mL [1]: 12 mm; MIC [2]: 4000 mg/L (≈ 8.15 mM); inhibition zone (IZ) [3]: inactive; MIC [4]: 1000 mg/L (≈ 2.04 mM); inhibition zone (IZ) [5]: inactive

Q: How did the zone of inhibition at 400 µg/mL [1] turn out when `O=C1[C@@H](Cl)[C@@H](c2cc(/N=N/c3cccc([N+](=O)[O-])c3)ccc2O)N1c1ccc(F)cc1` was run?
A: Its zone of inhibition at 400 µg/mL is 28 mm.

Q: What about the MIC [2] of the same molecule?
A: Its MIC is 500 mg/L (≈ 1.13 mM).

Q: And the zone of inhibition at 400 µg/mL [3]?
A: The zone of inhibition at 400 µg/mL was 29 mm.

Q: What about the MIC [4] of the same molecule?
A: Its MIC is 62.5 mg/L (≈ 0.142 mM).

Q: And the zone of inhibition at 400 µg/mL [5]?
A: The zone of inhibition at 400 µg/mL was 21 mm.

Q: Which results are given for `COc1cc([C@@H]2[C@H](Cl)C(=O)N2NC(=O)CC(=O)Nc2cccc([N+](=O)[O-])c2)ccc1OC(C)=O`?
A: zone of inhibition at 400 µg/mL [1]: 33 mm; MIC [2]: 2000 mg/L (≈ 4.07 mM); zone of inhibition at 400 µg/mL [3]: 27 mm; MIC [4]: 62.5 mg/L (≈ 0.127 mM); zone of inhibition at 400 µg/mL [5]: 31 mm

Q: What does the source list for `O=C1[C@@H](Cl)[C@@H](c2cc(/N=N/c3cccc([N+](=O)[O-])c3)ccc2O)N1c1ccc(Br)cc1`?
A: zone of inhibition at 400 µg/mL [1]: 17 mm; MIC [2]: 4000 mg/L (≈ 7.97 mM); zone of inhibition at 400 µg/mL [3]: 11 mm; MIC [4]: inactive; zone of inhibition at 400 µg/mL [5]: 8 mm

Q: With `COc1cc([C@@H]2[C@H](Cl)C(=O)N2NC(=O)CC(=O)Nc2ccccc2Cl)ccc1OC(C)=O` as the molecule, how does the zone of inhibition at 400 µg/mL [1] read?
A: Its zone of inhibition at 400 µg/mL is 21 mm.

Q: What about the MIC [2] of the same molecule?
A: The MIC was 1000 mg/L (≈ 2.08 mM).

Q: What about the zone of inhibition at 400 µg/mL [3] of the same molecule?
A: The zone of inhibition at 400 µg/mL was 12 mm.

Q: And the MIC [4]?
A: The MIC was 500 mg/L (≈ 1.04 mM).

Q: And the “inhibition zone (IZ)” value [5]?
A: The value was “inactive”.

Q: Which results are given for `O=C1[C@@H](Cl)[C@@H](c2cc(/N=N/c3ccc([N+](=O)[O-])cc3)ccc2O)N1c1ccccc1`?
A: zone of inhibition at 400 µg/mL [1]: 10 mm; MIC [2]: 4000 mg/L (≈ 9.46 mM); MIC [6]: inactive; zone of inhibition at 400 µg/mL [3]: 8 mm; MIC [4]: 2000 mg/L (≈ 4.73 mM); inhibition zone (IZ) [5]: inactive

Q: Which results are given for `O=C1[C@@H](Cl)[C@@H](c2cc(/N=N/c3cccc([N+](=O)[O-])c3)ccc2O)N1c1ccccc1`?
A: zone of inhibition at 400 µg/mL [1]: 31 mm; MIC [2]: 4000 mg/L (≈ 9.46 mM); zone of inhibition at 400 µg/mL [3]: 24 mm; MIC [4]: 1000 mg/L (≈ 2.37 mM); zone of inhibition at 400 µg/mL [5]: 18 mm
